Measured values reported in paper PMC9979192 (Acta Pharmaceutica Sinica. B, 2022).
Like-named read-outs stand apart in the source and are kept apart here.

Assays:
rhesus monkeys = assay: Rhesus monkeys with spontaneous hyperlipidemia, efficacy and safety; type: in vivo, rhesus monkey; settings: 2 weeks; 326E 20 mg/kg, atorvastatin 2.4 mg/kg
[1] = tested on: mouse primary hepatocytes; assay: In vitro de novo lipogenesis in primary hepatocytes; type: cell-based; settings: 24 h treatment; compared with BA
In short: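 Hepatocytes came from 8–12-week male C57BL/6J mice by Percoll purification and were kept in Hepato ZYME-SFM with 2 mmol/L l-glutamine and antibiotics at 6 × 10^5 cells/well. Treated either 24 h with 0.1 μCi/well [1,2-14C]-acetate during the last 4 h, or 4 h with the label present. 14C in fatty acids and cholesterol was extracted and scintillation-counted, then normalized to DMSO; n = 3–4.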

[2] = tested on: primary mouse hepatocytes; assay: Glucose output; type: cell-based; settings: 6 h, pyruvate 2 mmol/L and lactate 20 mmol/L; compared to BA
In short: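 Primary hepatocytes from male C57BL/6J mice were treated with the test compound for 6 h in gluconeogenic medium with pyruvate (2 mmol/L) and lactate (20 mmol/L), with or without 4.0 mmol/L l-glutamine. Glucose output into the medium was measured and normalized to the DMSO group; n = 4.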

primary hepatocytes = assay: In vitro cholesterol efflux and Abcg5/8 expression; type: cell-based, mouse; settings: 3H-cholesterol, 12 h; BA 50 μmol/L
In short: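 For Abcg5/Abcg8 mRNA, primary mouse hepatocytes were treated 24 h with 50 μmol/L test compound plus 15 μg/mL cholesterol in 420 μg/mL M-β-CD. For efflux, cells were loaded 12 h with 0.5 μCi/mL 3H-cholesterol plus cholesterol, washed, then given 12.5–50 μmol/L compound with 15 μg/mL cholesterol in serum-free medium for 12 h at 37 °C. 3H in medium and NaOH lysate was counted; T0901317 (1 μmol/L) served as positive control.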

HCD mice = assay: In vivo cholesterol efflux in HCD mice; set-up: species or system C57BL/6J mice; settings: oral 30 mg/kg for 7 days
golden hamsters = assay: HFHC diet-induced hyperlipidemia in golden hamsters; type: in vivo, golden hamster; settings: 2 weeks; 326E 15 and 30 mg/kg, BA 30 mg/kg; vs vehicle
ApoE-/- mice = assay: Western diet-induced atherosclerosis in ApoE-/- mice; type: in vivo, mouse; settings: 24 weeks once daily oral
In short: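 Male ApoE−/− mice were started at 6–8 weeks on a high-fat, high-cholesterol diet for 23–24 weeks, with oral compound dosing. Whole aortas were stained with Sudan IV for plaque, and plasma hsCRP was measured. For hepatic cholesterol, liver lipid residue was resuspended in ethanol with 1% Triton X-100 and assayed with commercial kits.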

[3] = mouse plasma; ref a previous study; cited from earlier work
[4] = human plasma; ref a previous study; cited from earlier work
[5] = rat plasma; ref a previous study; cited from earlier work
[6] = monkey plasma; ref a previous study; cited from earlier work
[7] = tested on: hypercholesterolemia patients; settings: at 12 weeks, with maximally tolerated statin therapy; cited from earlier work

## CC(C)c1c(C(=O)Nc2ccccc2)c(-c2ccccc2)c(-c2ccc(F)cc2)n1CC[C@@H](O)C[C@@H](O)CC(=O)O [atorvastatin, Atorvastatin]
Rhesus monkeys
  body weight during treatment: unchanged

## CC(C)(CCCCC=CCCCCCC(C)(C)C(=O)O)C(=O)O [326F]
[1]
  incorporation of [1,2-14C]-acetate into fatty acids and cholesterol: dose-dependent lipogenesis inhibition
[2]
  cumulative glucose production: reduced with a greater tendency

## CC(C)(CCCCCC(O)CCCCCC(C)(C)C(=O)O)C(=O)O [BA, Bempedoic acid]
Primary hepatocytes
  cholesterol efflux into the cell culture medium: markedly promoted cholesterol efflux
HCD mice
  hepatic cholesterol content: significantly reduced hepatic cholesterol content
Golden hamsters
  body weight: significantly decreased
ApoE-/- mice
  hepatic cholesterol content reduced compared to vehicle: 37%
ApoE-/- mice; 326E 15, 30, 60 mg/kg, BA 30 mg/kg
  aortic plaques reduced: 33.4%
[3]
  in vitro plasma protein-binding rate: 95%–98
[4]
  in vitro plasma protein-binding rate: 95%–98
[5]
  in vitro plasma protein-binding rate: 95%–98
[6]
  in vitro plasma protein-binding rate: 95%–98
[7]
  placebo-adjusted decrease from baseline in LDL-C: 16.5%
